Screens (PubChem BioAssay)
MEKK3 PB1 HTS: MEKK3-MEK5 PB1 interaction, increase or decrease; Q99759; bead-based flow cytometry, Alexa488-MEK5 binding to MEKK3; actives lie on both sides; 0 = blocked by unlabeled MEK5, 100 = vehicle; binding response (% of control), % at 10 µM; 290,000 compounds, 1.4% hits;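 active = binding response more than 3 SD above or below the average of its plate-row segment, actives on both sides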;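 also: Alexa488 bead fluorescence after subtracting the streptavidin-only scavenger bead signal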
Target sequence (Q99759 whole entry, looked up): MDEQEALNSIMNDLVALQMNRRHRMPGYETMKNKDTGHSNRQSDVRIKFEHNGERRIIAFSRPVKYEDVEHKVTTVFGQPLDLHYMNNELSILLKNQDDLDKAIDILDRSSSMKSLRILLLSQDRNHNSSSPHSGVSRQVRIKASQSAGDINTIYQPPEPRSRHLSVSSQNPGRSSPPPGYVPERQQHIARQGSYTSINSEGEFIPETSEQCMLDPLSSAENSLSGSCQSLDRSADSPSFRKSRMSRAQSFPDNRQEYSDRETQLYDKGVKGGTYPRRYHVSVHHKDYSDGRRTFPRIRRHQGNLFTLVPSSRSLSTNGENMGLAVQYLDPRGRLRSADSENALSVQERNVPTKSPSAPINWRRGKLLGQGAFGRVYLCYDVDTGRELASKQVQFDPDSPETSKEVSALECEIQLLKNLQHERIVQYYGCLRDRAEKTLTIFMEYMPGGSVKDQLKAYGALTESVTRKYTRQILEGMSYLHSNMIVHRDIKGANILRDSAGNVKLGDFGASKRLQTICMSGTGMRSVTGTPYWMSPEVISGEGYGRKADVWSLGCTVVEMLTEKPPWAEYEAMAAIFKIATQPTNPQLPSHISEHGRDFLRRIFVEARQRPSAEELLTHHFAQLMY
MEKK2 WT-MEK5: raises or lowers MEK5 binding to wildtype human MEKK2 PB1 domain; Q9Y2U5; bead flow cytometry, Alexa488-MEK5 binding to MEKK2 WT; actives lie on both sides; binding response (% of control), % at 10 µM; 290,000 compounds, 1.1% hits; AID 1531; in the data active = binding response below about 67% or above about 130%
VIM-2 inh: inhibitors of Pseudomonas aeruginosa VIM-2 metallo-beta-lactamase; purified VIM-2, nitrocefin hydrolysis, epi-absorbance fluorescence; inhibition, % at 5.6 µM; 290,000 compounds, 0.89% hits; AID 1527;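 active = inhibition above the mean of all tested compounds plus 3 SD, cutoff set per screening run, cut at about 7.5% in these data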;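 also: red hydrolysis product quenches plate fluorescence so inhibitors raise well fluorescence; 0% = enzyme with DMSO and 100% = DMSO without enzyme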
MEKK2mut PB1 HTS: signal of MEK5 binding to mutant human MEKK2 PB1 domain. percent response, % at 10 µM. 290,000 compounds, 0.35% hits. AID 1530. bead flow cytometry, Alexa488-MEK5 binding to MEKK2 mutant; in the data active = percent response above about 24%, passing the limit was not always enough
IMP-1 inhibitor: blocks Pseudomonas aeruginosa IMP-1 metallo-beta-lactamase | purified IMP-1, nitrocefin hydrolysis, epi-absorbance fluorescence | inhibition, % at 5.6 µM | 290,000 compounds, 0.45% hits | AID 1556;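 active = inhibition above the mean plus 3 SD of all compounds in the same screening run, cut at about 4.5% in these data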;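 also: 0% = IMP-1 with DMSO and 100% = DMSO wells lacking enzyme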
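System: Purified IMP-1 | Read-out basis: Percent enzyme inhibition | Controls: IMP-1 with DMSO as 0%, enzyme-free DMSO as 100% | Replicates: One well per compound | Doses: 5.6 µM nominal single concentration | Detection: Epi-absorbance fluorescence, 480 nm excitation, 530 nm emission | Incubation: 25 °C, 15 min preincubation, 25 min reaction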
Numbers without * were called inactive; · = no result given. This is a sample that favours compounds with a hit; in the whole collection about 3.4% have one here.

SMILES	MEKK3 PB1 HTS	MEKK2 WT-MEK5	VIM-2 inh	MEKK2mut PB1 HTS	IMP-1 inhibitor
C=CCN1C(=O)N(c2ccc(Cl)cc2)C(=O)C1CC(=O)Nc1ccc(F)cc1 (stereo not drawn)	97	95	-2	0	-3
CCOC(=O)c1c[nH]c2c(C(=O)c3ccccc3)cc(Cl)cc2c1=O	102	101	7.7*	1	-3
CN(C)CCCCOc1ccc(Br)cc1Cl	90	97	2	-1	24*
Cc1cc(C)nc(N/N=C/c2sccc2C)n1	102	102	-4	5	-3
O=S(=O)(c1ccc(S(=O)(=O)N2CCCN(Cc3ccccc3)C2)cc1)N1CCCCCC1	106	108	0	4	-4
CCOC(=O)C1CCCN(Cc2nc(N)nc(Nc3ccccc3)n2)C1 (stereo not drawn)	103	101	-3	6	-3
CC1(C)Cc2c(c(-c3ccco3)nc3sc4c(NCCCO)ncnc4c23)CO1	66	67	1	-37	9.3*
S=c1[nH]nc(-c2ccc(Cl)cc2Cl)n1-c1ccc2c(c1)OCCO2	97	99	9.2*	2	-5
O=C(COc1ccc(Br)cc1Cl)NC1CCN(Cc2ccccc2)CC1	105	122	-2	14	-3
CCc1ccc(NCc2ccc(OC)c(Cn3ccnc3)c2)cc1	103	113	-5	11	-1
Cc1ccc(S(=O)(=O)N2CCCCC2c2cccnc2)c(C)c1C (stereo not drawn)	95	96	-2	-7	-3
CN(C)CCCN(C(=O)c1ccc2c(c1)OCCO2)c1nc2cc3c(cc2s1)OCO3	96	103	2	-2	-1
COC(=O)C1=C(C)N(c2ccc(OC)cc2)C(C)=C(C(=O)OC)C1c1ccc(OC)cc1	92	93	-2	-12	38*
O=C(CCc1ccccc1Cl)Nc1cccc(S(=O)(=O)N2CCCC2)c1	107	108	-2	8	-2
COc1ccc(-c2ccc(C(=S)N3CCN(C(C)=O)CC3)o2)cc1	104	100	-2	0	8.5*
CCCc1cc(=O)oc2c(CNc3ccc(OCC)cc3)c(O)ccc12	105	103	-3	4	5.8*
CN(C)c1ccc(/C=N/Nc2ccc(-n3ccnc3)nn2)cc1	102	99	8.2*	-2	-2
C[N+](C)(C)c1ccc(/C=N/Nc2nc(Cl)c(C#N)c(Cl)c2Cl)cc1	95	102	10*	6	1
Cn1cc(/C=C2\SC(=S)N(N3CCOCC3)C2=O)c2ccccc21	99	84	-2	-6	4.8*
CN(C)c1ccc2c3c(cccc13)C(=O)N(c1ccccc1)C2=O	97	89	-1	-9	0
N#Cc1ccsc1NC(=O)c1cccc([N+](=O)[O-])c1	102	94	1	-2	-3
O=C(O)CSc1nc2sc3c(c2c(=O)n1-c1ccccc1)CCC3	109	105	-1	14	-3
C[C@]12CCC(=O)CC1CCC1C2CC[C@@]2(C)C1CC[C@@]21CCO1 (stereo partly drawn)	107	101	-1	11	-2
c1ccc(C2=Nn3c(nnc3-c3ccco3)SC2)cc1	100	95	8.3*	-4	0
CCCc1nc2oc3c(NCCCN(C)C)ncnc3c2c2c1CCCC2	69	90	12*	-16	-4
SMILES	MEKK3 PB1 HTS	MEKK2 WT-MEK5	VIM-2 inh	MEKK2mut PB1 HTS	IMP-1 inhibitor
O=C(O)C1CCC(=O)N1C1c2ccccc2Oc2ccccc21 (stereo not drawn)	104	109	-2	3	-3
Oc1ccc(-c2nc3ccccc3s2)c(O)c1	93	-2.0*	-1	2	-3
CN(C)/C=N/C1=C(C#N)C(c2ccc(Br)cc2)c2ccc3ccccc3c2O1 (stereo not drawn)	99	89	-2	3	6.1*
CN(c1ccccc1)S(=O)(=O)c1cccc(NC(=O)CN2CCCc3ccccc32)c1	99	98	-1	-1	-3
COc1ccc(-c2nnc(SCC(=O)Nc3ccc(Cl)cc3)n2C)cc1	98	99	-4	0	-2
Cc1ccccc1NC(=S)c1nc2ccccc2[nH]1	96	98	-5	-1	-5
Cc1ccccc1C1NC(c2ccccc2C)C(C)C(=O)C1C (stereo not drawn)	107	105	-2	4	-4
C=C(C)C1CC=C(CN2CCC(O)CC2)CC1 (stereo not drawn)	98	99	-5	-1	-2
CCn1cc(CN2CCCC(C(=O)Nc3cccc(-c4cc5ccccc5[nH]4)c3)C2)cn1 (stereo not drawn)	103	147*	3	22	-1
Cn1c(SCC(=O)Nc2ccc(NC(=O)c3ccccc3F)cc2)nnc1-c1ccncc1	100	98	-2	2	-1
CN(Cc1ccccc1)C(=O)CCS(=O)(=O)c1ccc2c(c1)NC(=O)CS2	107	103	-1	6	-2
COc1cc(/C=N\NC(=O)c2ccc(C)nc2)ccc1OC(=O)c1ccc2c(c1)OCO2	98	100	-2	-3	-3
CC1(C)Cc2c(c(N3CCCCC3)[nH]c(=S)c2C#N)CS1	101	104	-5	0	8.2*
CCc1nc2sc3c(c2c(=S)[nH]1)CC(C)(C)OC3	106	102	2	1	-2
CN1CCc2c(OCc3ccc(F)cc3)cccc2C1=O	96	90	1	-6	23*
COc1ccc2nc(C)cc(SCC(=O)N/N=C/c3ccc(O)cc3O)c2c1	99	102	-4	14	-5
CCOc1ccccc1C(=O)N/N=C/c1coc2ccc(C)cc2c1=O	102	97	-3	-2	10*
CC(C)c1nnc(NC(=O)C2CCCN2C(=O)Nc2ccc(F)cc2)s1 (stereo not drawn)	99	103	-6	4	-2
N/C(=C\C(=O)c1cc(Cl)ccc1O)C(Cl)(Cl)Cl	103	-3.0*	-2	3	-1
N#Cc1c2c(c(NCc3cccnc3)n3c1nc1ccccc13)CCC2	97	90	12*	1	-5
Cc1cc(NC(=O)c2cc(-c3ccccc3)on2)n(-c2ccccc2)n1	106	101	-3	3	-1
CCOCc1nnc(NC(C)=O)s1	101	105	0	5	0
